Series [1] concerns Hamster. The series can be described thus: Antiatherosclerotic activity in Bio F1B hamster model of diet-induced atherosclerosis assessed as reduction in CE to FC ratio in intestine at 0.3 to 10 mg/kg/day added to chow pellets. Type of series: functional, organism-based. To be noted: Cricetinae.
Series [2] deals with Hamster. The series can be described thus: Antiatherosclerotic activity in cholesterol fed F1B hamster model of diet-induced atherosclerosis assessed as reduction in lipid accumulation areas at 30 mg/kg. Type of series: functional, Cricetinae, Bio F1B. Also noted: scale not given: the % may be the effect or the level left.
In series [3] the test system is Hamster. The series can be described thus: Toxicity in Bio F1B hamster model of diet-induced atherosclerosis assessed as reduction in CE to FC ratio in adrenal gland at 0.3 to 10 mg/kg/day added to chow pellets. The series is classed as organism-based. To be noted: cricetinae, in vivo, po.
For series [4], the system named is Hamster. Description: Antiatherosclerotic activity in Bio F1B hamster model of diet-induced atherosclerosis assessed as reduction in total plasma cholesterol at 0.3 to 10 mg/kg/day added to chow pellets relative to control. The series is classed as functional, organism-based. The conditions noted are these: Cricetinae. In short, it runs like this: (§1)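 Male Bio F1B hamsters (8 weeks old) were fed CE-2 chow with 0.3% cholesterol and 10% coconut oil for 10 weeks, with compound mixed into the chow (n=7 per dose; reference group n=6). Plasma TC was measured by enzymatic kit. Aorta was perfusion-fixed with 4% paraformaldehyde under pentobarbital anaesthesia, opened and stained with oil red O, and lipid area was measured by image analysis. Results are % of control ± SD, analysed by Dunnett's test.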

Series [5] has as its system Hamster. The series can be described thus: Antiatherosclerotic activity in cholesterol fed F1B hamster model of diet-induced atherosclerosis assessed as reduction in lipid accumulation areas at 3 mg/kg. Set-up: scale not given: the % may be the effect or the level left. Type of series: functional, Cricetinae, Bio F1B.
The nature of series [6]: Toxicity in rabbit. The series is classed as organism-based, Oryctolagus cuniculus. The conditions noted are these: in vivo. In short, it runs like this:
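Preliminary adrenal toxicity test in male rabbits (four per group) given a single intravenous injection. Adrenal glands were examined 24 h after dosing for necrosis of zona fasciculata cells. The read-out was the number of animals affected per group. PD-132301-2 served as the positive control.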

Series [7] deals with Hamster. Description: Antiatherosclerotic activity in Bio F1B hamster model of diet-induced atherosclerosis assessed as reduction in CE to FC ratio in liver at 0.3 to 10 mg/kg/day added to chow pellets. The series is classed as functional, organism-based. To be noted: Cricetinae.
For series [8], the system named is Hamster. Description: Antiatherosclerotic activity in cholesterol fed F1B hamster model of diet-induced atherosclerosis assessed as reduction in lipid accumulation areas at 10 mg/kg. Type of series: functional, Cricetinae, Bio F1B. Also noted: scale not given: the % may be the effect or the level left.
In series [9] the test system is Hamster. The series can be described thus: Antiatherosclerotic activity in Bio F1B hamster model of diet-induced atherosclerosis assessed as reduction in lipid accumulation areas in aortic arch at 0.3 to 10 mg/kg/day added to chow pellets by oil red O staining based assay relative to control. The conditions noted are these: Cricetinae. The series is classed as functional, organism-based. In short, it runs like this: as §1

A short description of series [10]: Solubility of the compound in 0.025N HCl. Type of series: physicochemical.

Calls of active or inactive are those of the source. The rule behind the calls is not given here.

With `CC(C)c1cc(C(C)C)c(CC(=O)NS(=O)(=O)Oc2c(C(C)C)cccc2C(C)C)c(C(C)C)c1` [AVASIMIBE], the outcome in the series on Hamster [1], with Hamster [4], with Hamster [7] and with Hamster [9] was Active. Also, the Activity with Hamster [2] is reported as 93%; in the series on Hamster [3], “Non-Toxic”; in the series on Hamster [5], 68%; in the series with Hamster [8] it was 86%. In [6], this compound returned an NOAEL of 5 mg/kg.

In series [10], `CN(C)c1ccc(NC(=O)N(Cc2cccc(CN(C(=O)Nc3ccc(N(C)C)cc3)C3CCCCCC3)c2)C2CCCCCC2)cc1.Cl.Cl` returned a solubility of 10 mg/mL.

As usually defined, the NOAEL is the highest dose or exposure tested at which no adverse effect was seen. Usually solubility stands for the dissolved amount per volume that the medium holds.

(Values after ChEMBL document CHEMBL4261657, “Discovery of Clinical Candidate 2-(4-(2-((1 H-Benzo[ d]imidazol-2-yl)thio)ethyl)piperazin-1-yl)- N-(6-methyl-2,4-bis(methylthio)pyridin-3-yl)acetamide Hydrochloride [K-604], an Aqueous-Soluble Acyl-CoA:Cholesterol O-Acyltransferase-1 Inhibitor” (J Med Chem, 2018).)
